Active and inactive are the calls of the source. The calls are words filed in the database; no cut-off is given here.

As usually defined, the MIC90 is an inhibitory concentration at the 90% level, which refers to growth in some studies and to a panel of isolates in others.

The test system of test [1] is Mycobacterium tuberculosis variant bovis. The test can be described thus: Antimycobacterial activity against Mycobacterium bovis BCG ATCC 35734 assessed as increase in ROS level at 0.175 to 0.64 uM incubated for 2 hrs by CellROX green reagent fluorescence assay. The test is classed as functional, organism-based. Particulars: dose 0.175-0.64 µM, DDE = dose-dependent effect. Summed up: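 CellROX Green then added to 10 μM final, followed by 30 min at 37°C in the dark. Readout is green fluorescence (Ex 485/Em 520 nm) normalized to OD600. Naphthoquinone positive control, INH negative control.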

For test [2] the test system is unchanged. The test can be described thus: Induction of oxidative stress Mycobacterium bovis BCG ATCC 35734 expressing pfurA-RFP assessed as activation of pfurA at 0.5 to 2 times MIC90 measured after 24 hrs by fluorescence assay. The test is classed as functional, organism-based. An outline of the steps: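 BCG carrying an integrated pfurA-mCherry reporter (kanamycin-selected). […] Red fluorescence (Ex 587/Em 630 nm) normalized to OD600. INH negative control.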

Test [3] has the same test system. The test can be described thus: Bactericidal activity against Mycobacterium bovis BCG ATCC 35734 assessed as reduction on colony forming unit at 15 uM measured upto 14 days by time killing assay. Particulars: time <= 14.0 day. The test is classed as functional, organism-based.
For test [4] the test system is unchanged. Briefly: Bactericidal activity against Mycobacterium bovis BCG ATCC 35734 assessed as reduction on colony forming unit at 5 uM measured after 8 days by time killing assay. The test is classed as functional, organism-based. Particulars: time 8.0 day.
For test [5] the test system is unchanged. The test can be described thus: Antimycobacterial activity against Mycobacterium bovis BCG ATCC 35734 assessed as inhibition of bacterial growth by two-fold serial broth dilution method. The test is classed as functional. Summed up:
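BCG grown at 37°C in 7H9 broth with 0.05% Tween-80, 0.5% glycerol and 10% ADC. Broth dilution method. MIC50/MIC90 are the concentrations giving 50%/90% growth inhibition versus untreated drug-free controls.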
On the technique in general: In broth dilution the organism is exposed to a series of concentrations in liquid medium.

`CCCCn1c2c([n+](C3CCC4(CCCCC4)CC3)c1C)C(=O)c1ccccc1C2=O.[Br-]`: the Activity entry in test [1] is “Dde”. Besides, the result in test [2] was Active.

As for `NNC(=O)c1ccncc1`, the result in test [3] was Active.

In the case of `CCCCCCCCn1c2c([n+](CCCC)c1C)C(=O)c1ccccc1C2=O.[Br-]`, the Activity result in test [1] was “Dde”. In test [2], the outcome was Active.

Regarding `Cc1nc2c(n1CCCCCCCCC[P+](c1ccccc1)(c1ccccc1)c1ccccc1)C(=O)c1ccccc1C2=O`, in test [4], the outcome was Active.

As to `Cc1nc2c(n1CCCCCCCCCCC[P+](c1ccccc1)(c1ccccc1)c1ccccc1)C(=O)c1ccccc1C2=O`, in test [5], the MIC90 came to 0.8 µM.

The record behind these values is ChEMBL document CHEMBL5104224, “Alkyltriphenylphosphonium turns naphthoquinoneimidazoles into potent membrane depolarizers against mycobacteria” (RSC Med Chem, 2022).
